The results in this text go back to ChEMBL document CHEMBL2424622, “Development of amino-pyrimidine inhibitors of c-Jun N-terminal kinase (JNK): kinase profiling guided optimization of a 1,2,3-benzotriazole lead” (Bioorg Med Chem Lett, 2013).

The target in experiment [1] is cAMP-dependent protein kinase catalytic subunit beta (Homo sapiens) (UniProt P22694). The experiment can be described thus: Competitive binding affinity to PKAC-beta (unknown origin) at 10 uM in presence of ATP relative to control. The essentials:
(§1)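 In vitro ATP-site competition binding assay across a diverse panel of 128 kinases, with compound tested at a single concentration. Kinase selectivity scores (S15) were calculated from the panel profiles.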

Experiment [2] addresses Macrophage colony-stimulating factor 1 receptor (Homo sapiens) (UniProt P07333). Description: Competitive binding affinity to CSF1R (unknown origin) at 10 uM in presence of ATP relative to control. The essentials: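 In vitro ATP-site competition binding assay across a diverse panel of 128 kinases, with each compound tested at a single concentration. Kinase binding is expressed relative to control.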

Experiment [3] has as its target T1, Serine/threonine-protein kinase TNNI3K (Homo sapiens) (UniProt Q59H18).
T1 sequence (whole entry): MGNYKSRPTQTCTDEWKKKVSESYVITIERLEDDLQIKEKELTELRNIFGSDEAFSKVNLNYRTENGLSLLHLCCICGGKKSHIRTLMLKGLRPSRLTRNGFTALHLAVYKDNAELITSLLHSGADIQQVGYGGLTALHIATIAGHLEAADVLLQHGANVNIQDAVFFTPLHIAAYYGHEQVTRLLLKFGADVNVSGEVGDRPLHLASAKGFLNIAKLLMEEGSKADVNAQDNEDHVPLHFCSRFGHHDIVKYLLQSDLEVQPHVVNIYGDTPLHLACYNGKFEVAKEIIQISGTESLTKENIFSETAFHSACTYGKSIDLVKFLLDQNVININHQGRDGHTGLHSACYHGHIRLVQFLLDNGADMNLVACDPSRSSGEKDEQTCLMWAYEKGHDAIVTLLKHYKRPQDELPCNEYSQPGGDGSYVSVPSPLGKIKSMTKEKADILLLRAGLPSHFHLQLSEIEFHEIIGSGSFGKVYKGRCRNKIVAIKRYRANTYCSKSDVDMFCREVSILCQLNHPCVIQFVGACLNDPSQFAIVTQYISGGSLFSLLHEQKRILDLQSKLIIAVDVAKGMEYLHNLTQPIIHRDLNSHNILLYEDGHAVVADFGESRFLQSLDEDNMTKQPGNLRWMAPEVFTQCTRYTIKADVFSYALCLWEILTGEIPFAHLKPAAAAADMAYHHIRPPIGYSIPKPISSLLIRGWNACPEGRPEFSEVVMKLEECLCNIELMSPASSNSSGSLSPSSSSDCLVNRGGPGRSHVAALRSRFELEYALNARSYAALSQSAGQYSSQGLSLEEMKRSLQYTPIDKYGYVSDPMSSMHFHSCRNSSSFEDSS
The experiment can be described thus: Competitive binding affinity to […] (unknown origin) at 10 uM in presence of ATP relative to control.

In experiment [4] the test system is Tyrosine-protein kinase ABL1 (Homo sapiens), P00519 [H396P]. Description: Competitive binding affinity to ABL1 H396P mutant (unknown origin) at 10 uM in presence of ATP relative to control.
Experiment [5] has as its target T2, Phosphatidylinositol 5-phosphate 4-kinase type-2 beta (Homo sapiens) (UniProt P78356).
T2 sequence (whole entry): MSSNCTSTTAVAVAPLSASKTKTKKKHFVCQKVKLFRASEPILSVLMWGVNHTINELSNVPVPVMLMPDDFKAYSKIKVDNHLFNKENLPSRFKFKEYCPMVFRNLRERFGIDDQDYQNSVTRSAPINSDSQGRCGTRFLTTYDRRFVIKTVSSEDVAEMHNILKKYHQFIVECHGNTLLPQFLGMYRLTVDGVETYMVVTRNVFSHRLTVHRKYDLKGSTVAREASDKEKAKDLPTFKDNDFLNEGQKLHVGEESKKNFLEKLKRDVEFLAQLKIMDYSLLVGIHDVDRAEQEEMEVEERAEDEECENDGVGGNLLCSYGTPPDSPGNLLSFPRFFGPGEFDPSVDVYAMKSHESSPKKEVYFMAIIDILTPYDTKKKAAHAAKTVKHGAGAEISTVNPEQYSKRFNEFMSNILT
Description: Competitive binding affinity to PIP5K2B (unknown origin) at 10 uM in presence of ATP relative to control.

In experiment [6] the target is T3, Tyrosine-protein kinase Mer (Homo sapiens) (UniProt Q12866).
T3 sequence (whole entry): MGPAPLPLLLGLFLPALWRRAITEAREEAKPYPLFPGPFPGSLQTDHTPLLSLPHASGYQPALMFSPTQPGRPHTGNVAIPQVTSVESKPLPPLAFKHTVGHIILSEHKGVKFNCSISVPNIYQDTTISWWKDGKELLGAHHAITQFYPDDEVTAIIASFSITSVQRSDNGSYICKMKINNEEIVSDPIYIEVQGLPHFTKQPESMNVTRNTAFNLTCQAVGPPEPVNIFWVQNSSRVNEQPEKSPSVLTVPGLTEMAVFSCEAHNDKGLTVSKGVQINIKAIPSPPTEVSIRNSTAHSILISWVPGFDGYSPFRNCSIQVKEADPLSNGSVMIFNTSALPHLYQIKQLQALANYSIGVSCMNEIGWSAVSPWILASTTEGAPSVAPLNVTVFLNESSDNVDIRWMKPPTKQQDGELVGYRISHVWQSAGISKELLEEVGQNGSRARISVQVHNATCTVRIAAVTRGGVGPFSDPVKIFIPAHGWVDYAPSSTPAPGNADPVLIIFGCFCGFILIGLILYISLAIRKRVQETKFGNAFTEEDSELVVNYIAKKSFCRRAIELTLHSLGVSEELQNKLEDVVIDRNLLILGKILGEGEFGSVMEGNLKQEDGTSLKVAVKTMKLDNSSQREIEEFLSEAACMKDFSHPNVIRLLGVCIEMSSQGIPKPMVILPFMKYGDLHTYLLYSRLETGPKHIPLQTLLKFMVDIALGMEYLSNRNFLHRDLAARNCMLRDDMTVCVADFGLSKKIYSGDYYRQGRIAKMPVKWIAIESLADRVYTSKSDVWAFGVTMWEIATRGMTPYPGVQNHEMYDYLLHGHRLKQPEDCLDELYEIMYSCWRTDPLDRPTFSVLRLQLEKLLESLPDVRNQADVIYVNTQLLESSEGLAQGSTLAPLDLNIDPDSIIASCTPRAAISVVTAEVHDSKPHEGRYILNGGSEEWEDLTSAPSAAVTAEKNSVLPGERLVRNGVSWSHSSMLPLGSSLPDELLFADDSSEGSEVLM
Description: Competitive binding affinity to MERTK (unknown origin) at 10 uM in presence of ATP relative to control. The essentials:
as §1

Macrophage colony-stimulating factor 1 receptor (Homo sapiens), sequence (P07333 whole entry): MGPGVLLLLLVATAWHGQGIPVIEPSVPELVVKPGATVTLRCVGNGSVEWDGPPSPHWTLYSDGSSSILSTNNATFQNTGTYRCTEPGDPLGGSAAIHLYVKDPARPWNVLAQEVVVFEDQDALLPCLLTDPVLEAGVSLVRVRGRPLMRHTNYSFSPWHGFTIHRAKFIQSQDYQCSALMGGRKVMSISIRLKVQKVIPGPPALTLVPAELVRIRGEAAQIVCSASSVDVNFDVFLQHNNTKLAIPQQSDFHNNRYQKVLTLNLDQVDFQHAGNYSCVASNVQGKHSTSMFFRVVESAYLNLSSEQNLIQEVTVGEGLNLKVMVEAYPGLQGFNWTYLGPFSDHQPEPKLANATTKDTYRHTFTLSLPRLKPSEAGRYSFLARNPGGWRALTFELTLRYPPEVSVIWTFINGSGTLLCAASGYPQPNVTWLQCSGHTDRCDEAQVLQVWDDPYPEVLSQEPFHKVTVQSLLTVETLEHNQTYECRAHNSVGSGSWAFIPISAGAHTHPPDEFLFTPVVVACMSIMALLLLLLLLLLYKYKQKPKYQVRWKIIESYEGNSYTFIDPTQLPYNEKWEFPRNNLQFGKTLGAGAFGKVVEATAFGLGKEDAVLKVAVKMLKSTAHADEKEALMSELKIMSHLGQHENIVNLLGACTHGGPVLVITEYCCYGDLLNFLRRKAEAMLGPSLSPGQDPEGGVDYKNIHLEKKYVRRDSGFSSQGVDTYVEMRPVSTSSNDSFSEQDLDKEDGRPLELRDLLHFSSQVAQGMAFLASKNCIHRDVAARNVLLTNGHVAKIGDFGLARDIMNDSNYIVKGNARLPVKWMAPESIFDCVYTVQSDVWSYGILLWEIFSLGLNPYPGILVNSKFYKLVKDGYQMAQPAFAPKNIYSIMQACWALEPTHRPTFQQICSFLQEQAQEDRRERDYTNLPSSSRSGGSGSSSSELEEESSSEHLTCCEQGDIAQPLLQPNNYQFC

The term inhibition denotes the share of the control response that was lost under treatment. Turning to `O[C@H]1CC[C@H](Nc2nccc(-n3ccc4ccccc43)n2)CC1`, the inhibition in experiment [1], in experiment [2], in experiment [3], in experiment [4], in experiment [5] and in experiment [6] was less than 50% each time.

Take `O[C@H]1CC[C@H](Nc2nccc(-n3ncc4ccccc43)n2)CC1`: the inhibition in experiment [1] was less than 50%; in experiment [2] it was 74%; in experiment [3], less than 50%; in experiment [4] it was less than 50%; in experiment [5] it was 92%; in experiment [6], 92%.

As for `O[C@H]1CC[C@H](Nc2nccc(-c3n[nH]c4ccccc34)n2)CC1`, the inhibition in experiment [1] was less than 50%; in experiment [2], 97%; in experiment [3], less than 50%; in experiment [4] it was less than 50%; in experiment [6] it was 100%.

As for `O[C@H]1CC[C@H](Nc2nccc(-n3nnc4ccccc43)n2)CC1`, the inhibition in experiment [1] was less than 50%; in experiment [2] it was less than 50%; in experiment [3], less than 50%; in experiment [4], less than 50%; in experiment [5], 74%; in experiment [6], less than 50%.
